In ChEMBL document CHEMBL2034868, “Synthesis of methoxylated goniothalamin, aza-goniothalamin and γ-pyrones and their in vitro evaluation against human cancer cells” (Bioorg Med Chem, 2012):

Experiments:
U-251 = experiment: Growth inhibition of human U251 cells after 48 hrs by sulforhodamine B assay; assay type: functional
How it was run: (§1)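 Cells in 96-well plates were exposed for 48 h at 37 °C in 5% CO2 to compounds at 0.25, 2.5, 25 and […] in DMSO/RPMI. Doxorubicin was the positive control at […]. Cells were then fixed with 50% trichloroacetic acid and stained with sulforhodamine B, with protein read at 540 nm. TGI (the concentration where T = T0) was taken by non-linear regression of each cell line's concentration-response curve.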

MCF7 = experiment: Growth inhibition of human MCF7 cells after 48 hrs by sulforhodamine B assay; assay type: functional; how it was run: as §1
[1] = Growth inhibition of human NCI/ADR cells after 48 hrs by sulforhodamine B assay; assay type: functional; how it was run: as §1
786-0 = experiment: Growth inhibition of human 786-0 cells after 48 hrs by sulforhodamine B assay; assay type: functional; how it was run: as §1
NCI-H460 = experiment: Growth inhibition of human NCI-H460 cells after 48 hrs by sulforhodamine B assay; assay type: functional; how it was run: as §1
OVCAR-3 = experiment: Growth inhibition of human OVCAR3 cells after 48 hrs by sulforhodamine B assay; assay type: functional; how it was run: as §1
HT-29 = experiment: Growth inhibition of human HT-29 cells after 48 hrs by sulforhodamine B assay; assay type: functional; how it was run: as §1
[2] = Growth inhibition of human HaCaT cells after 48 hrs by sulforhodamine B assay; assay type: cell-based; how it was run: as §1

SMILES	GI (U-251)	GI (MCF7)	GI [1]	GI (786-0)	GI (NCI-H460)	GI (OVCAR-3)	GI (HT-29)	TGI at 48 h [2]
O=C1C=COC(/C=C/c2ccccc2)C1 (stereo unspecified)	121.8 µM	152.6 µM	105.3 µM	138.2 µM	82.4 µM	58.2 µM	123.6 µM	126 µM
O=C1C=COC(/C=C/c2ccc(C(F)(F)F)cc2)C1 (stereo unspecified)	38.6 µM	41.2 µM	51.6 µM	39.6 µM	95.6 µM	58.2 µM	33.3 µM	123 µM
COc1ccc(/C=C/C2CC(=O)C=CO2)cc1 (stereo unspecified)	151.9 µM	155.5 µM	239.3 µM	191.5 µM	149.4 µM	87.4 µM	203.9 µM	144 µM
COc1ccc(/C=C/C2CC(=O)C=CO2)cc1OC (stereo unspecified)	86.9 µM	130.2 µM	145.8 µM	145.1 µM	89.6 µM	74.3 µM	123.2 µM	134 µM
COc1cc(/C=C/C2CC(=O)C=CO2)cc(OC)c1OC (stereo unspecified)	101.8 µM	149.4 µM	223.2 µM	125 µM	127.3 µM	85.4 µM	134.5 µM	155 µM
O=C1C=COC(/C=C/c2ccc3c(c2)OCO3)C1 (stereo unspecified)	77 µM	81.4 µM	186.8 µM	104.1 µM	147.4 µM	101.7 µM	126.9 µM	145 µM
O=c1ccoc(/C=C/c2ccccc2)c1	285.4 µM	691.1 µM	514.2 µM	409.9 µM	508.5 µM	545.5 µM	344.1 µM	711 µM
COc1ccc(/C=C/c2cc(=O)cco2)cc1	278.4 µM	395.9 µM	309.9 µM	376.8 µM	606.1 µM	327.9 µM	379.2 µM	710 µM
COc1ccc(/C=C/c2cc(=O)cco2)cc1OC	338.9 µM	953.6 µM	407.9 µM	635.4 µM	545.5 µM	540.2 µM	806.7 µM	690 µM
COc1ccc(C2CC(=O)C=CO2)cc1 (stereo unspecified)	226.1 µM	172.9 µM	419.6 µM	197 µM	192.8 µM	248.6 µM	203.4 µM	264 µM
COc1ccc(-c2cc(=O)cco2)cc1	>1236.3 µM	>1236.3 µM	>1236.3 µM	>1236.3 µM	>1236.3 µM	>1236.3 µM	>1236.3 µM	> 1240 µM
COc1ccc(C2CC(=O)C(Br)=CO2)cc1 (stereo unspecified)	46.4 µM	42.2 µM	52.9 µM	33.4 µM	117.7 µM	113.5 µM	69 µM	164 µM
COc1ccc(C2CC(=O)C(I)=CO2)cc1 (stereo unspecified)	24.4 µM	43.2 µM	39.7 µM	27 µM	74.6 µM	38.2 µM	24.4 µM	53.3 µM
O=C1C=CCC(/C=C/c2ccccc2)N1 (stereo unspecified)	797.6 µM	607.4 µM	966.6 µM	>1254.8 µM	928.5 µM	>1254.8 µM	1195.8 µM	> 1250 µM
O=C1C=CCC(/C=C/c2ccccc2C(F)(F)F)N1 (stereo unspecified)	69.9 µM	120.2 µM	40.6 µM	123.4 µM	194.7 µM	329.3 µM	195.4 µM	249 µM
O=C1C=CCC(/C=C/c2ccc(C(F)(F)F)cc2)N1 (stereo unspecified)	130.3 µM	149.5 µM	71.8 µM	127.8 µM	150.4 µM	126 µM	139.2 µM	174 µM

SMILES	GI (U-251)	GI (MCF7)	GI [1]	GI (786-0)	GI (NCI-H460)	GI (OVCAR-3)	GI (HT-29)	TGI at 48 h [2]
COc1ccc(/C=C/C2CC=CC(=O)N2)cc1 (stereo unspecified)	981.3 µM	>1090.4 µM	841.7 µM	>1090.4 µM	>1090.4 µM	786.8 µM	>1090.4 µM	> 1090 µM
COc1ccc(/C=C/C2CC=CC(=O)N2)c(OC)c1 (stereo unspecified)	>964.1 µM	>964.1 µM	>964.1 µM	>964.1 µM	>964.1 µM	>964.1 µM	>964.1 µM	> 964 µM
COc1ccc(/C=C/C2CC=CC(=O)N2)cc1OC (stereo unspecified)	>964.1 µM	>964.1 µM	>964.1 µM	>964.1 µM	>964.1 µM	>964.1 µM	>964.1 µM	> 964 µM
COc1cc(/C=C/C2CC=CC(=O)N2)cc(OC)c1 (stereo unspecified)	169.9 µM	146.4 µM	203.2 µM	173.4 µM	145.5 µM	232.1 µM	196.6 µM	212 µM
COc1cc(/C=C/C2CC=CC(=O)N2)cc(OC)c1OC (stereo unspecified)	>864.1 µM	>864.1 µM	>864.1 µM	>864.1 µM	>864.1 µM	>864.1 µM	>864.1 µM	> 864 µM
COc1cc(OC)c(OC)cc1/C=C/C1CC=CC(=O)N1 (stereo unspecified)	>864.1 µM	>864.1 µM	>864.1 µM	>864.1 µM	>864.1 µM	>864.1 µM	>864.1 µM	> 864 µM
O=C1C=CCC(/C=C/c2ccccc2C(F)(F)F)O1 (racemic)	43.4 µM	50.4 µM	75.5 µM	52.3 µM	241.5 µM	295.6 µM	71.7 µM	82.7 µM
O=C1C=CCC(/C=C/c2ccc(C(F)(F)F)cc2)O1 (racemic)	36.8 µM	51 µM	54.8 µM	44.5 µM	476.9 µM	167.2 µM	36.2 µM	69.7 µM
COc1ccc(/C=C/C2CC=CC(=O)O2)cc1 (racemic)	20.6 µM	25.5 µM	17.3 µM	21.6 µM	28.3 µM	61.5 µM	33.7 µM	58.8 µM
COc1ccc(/C=C/C2CC=CC(=O)O2)c(OC)c1 (racemic)	4.6 µM	5.4 µM	8.8 µM	4.1 µM	6 µM	5.6 µM	6.6 µM	15.8 µM
COc1ccc(/C=C/C2CC=CC(=O)O2)cc1OC (racemic)	23.9 µM	7.8 µM	11.6 µM	10.9 µM	14.6 µM	16.8 µM	17.2 µM	63 µM
COc1cc(/C=C/C2CC=CC(=O)O2)cc(OC)c1 (racemic)	8.1 µM	9.5 µM	8.9 µM	10.6 µM	9 µM	19.1 µM	8.2 µM	8.8 µM
COc1cc(/C=C/C2CC=CC(=O)O2)cc(OC)c1OC (racemic)	25.1 µM	15.3 µM	35.1 µM	18.5 µM	28.8 µM	44.9 µM	18.8 µM	21.6 µM
COc1cc(OC)c(OC)cc1/C=C/C1CC=CC(=O)O1 (racemic)	11.5 µM	3.8 µM	9.4 µM	6 µM	9.8 µM	7.2 µM	15.9 µM	46.9 µM
COc1cccc2c1C(=O)c1c(O)c3c(c(O)c1C2=O)C[C@@](O)(C(=O)CO)C[C@@H]3O[C@H]1C[C@H](N)[C@H](O)[C@H](C)O1 [DOXORUBICIN]	2.4 µM	3.7 µM	13.5 µM	2.1 µM	1.3 µM	6.3 µM	13.9 µM	0.8 µM
O=C1C=CC[C@H](/C=C/c2ccccc2)O1 [GONIOTHALAMIN]	13.7 µM	12.7 µM	8 µM	14.8 µM	13.6 µM	14.2 µM	13.9 µM	27.7 µM
